WT yeast gro inh: growth inhibition of WT strain, primary screen, mitochondrial fusion inhibitor project, WT and mutant strains, chemical genetic; mitochondrial fusion phenotypic screen; inhibition, % at 10 µM; 2.1% of 190,000 active; AID 1362, 2008; in the data active = inhibition above about 58%; tested in S. cerevisiae
ABCB1 inh: ABCB1 efflux pump inhibitors, primary screen, cell-based, multiplex, flow cytometry, ABCG2 counter-screen; inhibition, % at 6.6 µM; AID 1326, 2008; 0.067% of 190,000 active; CCRF-Adr cells, JC-1 efflux; ATP-dependent translocase ABCB1 (Homo sapiens), P08183; in the data active = inhibition above about 40%;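 note: 0% = vehicle and 100% = reference inhibitor; higher value means more JC-1 retained so stronger ABCB1 efflux block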
Lmaj promast: Leishmania major promastigote growth inhibition, primary screen; Leishmania major promastigotes, resazurin fluorescence viability; inhibition, % at 10 µM; 9% of 200,000 active; in the data active = inhibition above about 50%;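 note: promastigotes grown with compound for 44 hours at 28 °C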
RAM inhibit: inhibitors of the yeast RAM network, primary screen, dse1pr::URA3 reporter, 5-FOA selection. S. cerevisiae dse1pr::URA3 reporter, 5-FOA growth OD615, 2 d; analog-sensitive cbk1-as2 kinase mutant strain. inhibition, % at 50 µM. 1.8% of 190,000 active. AID 868, 2007;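 active = inhibition above a set limit, 3 SD over mean compound inhibition, cut at about 8.4% in these data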;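 note: 0% = DMSO-only wells with no growth and 100% = 10 µM 1-NA-PP1 full growth; inhibition rescues growth on 5-FOA so higher OD means more RAM inhibition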
ABCG2 inh: ABCG2 efflux pump inhibitors, primary screen, multiplex with ABCB1, IgMXP3 cells, flow cytometry; Broad substrate specificity ATP-binding cassette transporter ABCG2 (Homo sapiens), Q9UNQ0; JC-1 efflux; inhibition, % at 6.6 µM; 0.1% of 190,000 active;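 active = inhibition above 80%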;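 note: 0% = DMSO and 100% = nicardipine control wells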
Target sequence (Q9UNQ0 whole entry, looked up): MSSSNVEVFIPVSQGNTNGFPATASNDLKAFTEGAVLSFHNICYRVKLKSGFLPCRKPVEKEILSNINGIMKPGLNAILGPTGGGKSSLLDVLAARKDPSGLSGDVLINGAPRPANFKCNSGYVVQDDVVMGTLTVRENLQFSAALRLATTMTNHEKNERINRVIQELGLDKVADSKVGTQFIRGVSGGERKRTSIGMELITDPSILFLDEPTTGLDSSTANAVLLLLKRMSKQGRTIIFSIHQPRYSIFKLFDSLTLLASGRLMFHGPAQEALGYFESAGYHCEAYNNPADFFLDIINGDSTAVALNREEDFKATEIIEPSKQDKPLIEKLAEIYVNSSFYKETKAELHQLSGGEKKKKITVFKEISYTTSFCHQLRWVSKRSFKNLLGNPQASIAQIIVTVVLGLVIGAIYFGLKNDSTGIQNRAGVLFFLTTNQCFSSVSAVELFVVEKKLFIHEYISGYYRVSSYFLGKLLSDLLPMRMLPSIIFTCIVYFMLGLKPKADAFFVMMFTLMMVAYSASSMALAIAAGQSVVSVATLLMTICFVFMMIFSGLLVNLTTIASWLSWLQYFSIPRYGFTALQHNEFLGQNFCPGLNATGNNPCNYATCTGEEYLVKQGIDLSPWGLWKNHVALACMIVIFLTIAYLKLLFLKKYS
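Read-out basis: Efflux inhibition in percent versus controls | Test system: ABCG2 IgMXP3 and barcoded ABCB1 CCRF-Adr cell mix | Quantity: 3 million cells/mL in well | Schedule: 10 min at 25 °C | Control set: Nicardipine as high control, DMSO as low control | Reagent: JC-1 as fluorescent efflux pump substrate | Signal: Flow cytometry of retained JC-1 fluorescence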
* hit, by the source's call; x = no result shown. Only some compounds are listed: those with a hit (about 12% of all), similar ones and a draw of the others.

SMILES	WT yeast gro inh	ABCB1 inh	Lmaj promast	RAM inhibit	ABCG2 inh
Cc1cc(C)c(S(=O)(=O)N2CCC(C(=O)NCc3ccco3)CC2)c(C)c1	6	1	-3	1	5
CC1=C(/C=C/C(C)=N\NC(=O)c2ccncc2)C(C)(C)CCC1	4	0	81*	1	0
CCOC(=O)N1CCN(Cc2cc(Cl)c3cccnc3c2O)CC1	3	1	100*	0	2
COc1cc(OC)cc(-c2nnc(SCC(=O)Nc3cccc(C(=O)O)c3)s2)c1	2	0	-10	2	0
CN(C(=O)c1ccc(OC2CCN(CCc3ccccc3)CC2)cc1)C1CCCCC1	9	2	91*	1	1
NC(=O)c1ccsc1NC(=O)c1ccc(S(=O)(=O)N2CCCc3ccccc32)cc1	37	-1	99*	3	-3
CSc1ccccc1C(=O)C1CCCN(Cc2c(C)n(C)n(-c3ccccc3)c2=O)C1 (centres undefined)	1	0	6	-2	-1
Cc1ccc(/C(N)=N/OC(=O)C23CC4CC(CC(C4)C2)C3)cc1	54	0	10	0	7
CCOC(=O)Cn1nc(C)n(-c2ccc(F)cc2)c1=O	-12	0	-6	0	1
CCCCC(=O)NC(c1ccc([N+](=O)[O-])cc1)c1c(O)ccc2ccccc12 (centres undefined)	82*	5	100*	4	8
CCc1ccc(-c2cc(C(=O)Nc3c(C)n(C)n(-c4ccccc4)c3=O)c3ccccc3n2)s1	6	1	31	3	2
NC(=O)CSc1cn(CCNC(=O)c2cccs2)c2ccccc12	15	x	x	x	x
O=C(CSc1cccc[n+]1[O-])Nc1cc(S(=O)(=O)N2CCOCC2)ccc1Cl	2	0	68*	1	-1
Cc1ccoc1C(=O)N1CCCCC1C(=O)O (centres undefined)	-4	1	0	3	1
O=C(Nc1nc(-c2ccccc2)c(-c2ccccc2)s1)c1ccc(S(=O)(=O)N2CCCC2)cc1	-8	1	98*	1	8
O=C(Cn1ncc(Cl)c(Cl)c1=O)N1CCc2ccccc21	-12	0	87*	5	6
CC(C)COC(=O)c1ccc2c(c1O)C(=O)c1ccccc1C2=O	44	2	8	8.8*	24
COc1ccc(/C=N/NC(=O)C(=O)/C=C2\NC3(CCCC3)Cc3ccccc32)cc1	48	1	29	0	2
Cc1ccsc1C(=O)C1CCCN(Cc2cc(F)ccc2-n2cccn2)C1 (centres undefined)	14	4	30	3	12
O=S(=O)(N/N=C\C=C\c1ccccc1)c1ccc(Cl)cc1	16	0	92*	2	0
O=C(/C=C/c1ccccc1)NC(NC(=S)Nc1ccc(Cl)cc1)C(Cl)(Cl)Cl (centres undefined)	45	0	46	10*	0
COc1ccc(Nc2nnc(-c3ccc(C)cc3)c3ccccc23)cc1C(=O)N1CCCCC1	-4	1	66*	-1	2
NC(=O)c1cnn(C2CCS(=O)(=O)C2)c1 (centres undefined)	0	-1	3	1	-2
Cc1ccccc1OCC(=O)Nc1cc(S(=O)(=O)N2CCCCC2)ccc1N1CCN(C)CC1	3	3	46	3	12
CCN(CC)C(=O)c1ccc(COc2ccccc2Br)o1	12	2	88*	1	7
O=C(Nc1ccccc1)c1sc2cc(C(F)(F)F)cnc2c1-c1cccs1	21	0	59*	2	2
NNC(=O)c1cccc(COc2ccc(Br)cc2)c1	73*	0	-1	0	-1
CCCCn1c(SCc2nc(N)nc(N3CCCCC3)n2)nc2c1c(=O)n(C)c(=O)n2C	-15	0	2	1	-3
Cc1ccc2[nH]c3c(N4CCc5ccccc5C4)ncnc3c2c1	23	1	68*	0	2
C=CCn1c(=O)/c(=C/c2ccc(F)cc2)s/c1=C(\C#N)c1nnc2n1CCCCC2	-2	0	61*	4	0
